From PubChem
Rows were chosen to be rich in hits. Some 4.1% of all compounds tested hit in one or more screens of this group.
KCNQ1 inh: human KCNQ1 channel inhibition. P51787. CHO-K1 KCNQ1, FluxOR thallium flux fluorescence; hits give high values. B-score at 10 µM. 310,000 tested, 1.3% active. AID 2642;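 active means compounds whose thallium flux B-score, printed positive for inhibition, exceeds three library SD while starting fluorescence stays within three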;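 further: channel opened by potassium depolarization with thallium stimulus after 20 min compound exposure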
Cl transport mod: KCC2 (human) Cl- transport modulation; Q9H2X9; KCC2 cells, thallium flux FluoZin-2 fluorescence; B-score of Tl+ flux slope (higher = more flux/activation; lower = inhibition) at 10 µM; 190,000 tested, 2.2% active; AID 1456;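 active means thallium flux slope and its plate-corrected score both differing from the plate sample mean at a set confidence after two filtering rounds, in either direction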;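 further: slope of fluorescence scaled to starting intensity during 10 to 20 s after thallium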
hERG protect: hERG (human) protection from proarrhythmic block; CHO-hERG, FluxOR thallium flux, dofetilide IC70 present; activation (rescue from dofetilide block), less the hit threshold, % at 10 µM; 310,000 tested, 0.51% active;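 active means activation above the mean of controls blocked by dofetilide plus 5 SD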;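 further: thallium influx through hERG after potassium depolarization seen as dye fluorescence rise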
Target sequence (Q12809 whole entry, looked up): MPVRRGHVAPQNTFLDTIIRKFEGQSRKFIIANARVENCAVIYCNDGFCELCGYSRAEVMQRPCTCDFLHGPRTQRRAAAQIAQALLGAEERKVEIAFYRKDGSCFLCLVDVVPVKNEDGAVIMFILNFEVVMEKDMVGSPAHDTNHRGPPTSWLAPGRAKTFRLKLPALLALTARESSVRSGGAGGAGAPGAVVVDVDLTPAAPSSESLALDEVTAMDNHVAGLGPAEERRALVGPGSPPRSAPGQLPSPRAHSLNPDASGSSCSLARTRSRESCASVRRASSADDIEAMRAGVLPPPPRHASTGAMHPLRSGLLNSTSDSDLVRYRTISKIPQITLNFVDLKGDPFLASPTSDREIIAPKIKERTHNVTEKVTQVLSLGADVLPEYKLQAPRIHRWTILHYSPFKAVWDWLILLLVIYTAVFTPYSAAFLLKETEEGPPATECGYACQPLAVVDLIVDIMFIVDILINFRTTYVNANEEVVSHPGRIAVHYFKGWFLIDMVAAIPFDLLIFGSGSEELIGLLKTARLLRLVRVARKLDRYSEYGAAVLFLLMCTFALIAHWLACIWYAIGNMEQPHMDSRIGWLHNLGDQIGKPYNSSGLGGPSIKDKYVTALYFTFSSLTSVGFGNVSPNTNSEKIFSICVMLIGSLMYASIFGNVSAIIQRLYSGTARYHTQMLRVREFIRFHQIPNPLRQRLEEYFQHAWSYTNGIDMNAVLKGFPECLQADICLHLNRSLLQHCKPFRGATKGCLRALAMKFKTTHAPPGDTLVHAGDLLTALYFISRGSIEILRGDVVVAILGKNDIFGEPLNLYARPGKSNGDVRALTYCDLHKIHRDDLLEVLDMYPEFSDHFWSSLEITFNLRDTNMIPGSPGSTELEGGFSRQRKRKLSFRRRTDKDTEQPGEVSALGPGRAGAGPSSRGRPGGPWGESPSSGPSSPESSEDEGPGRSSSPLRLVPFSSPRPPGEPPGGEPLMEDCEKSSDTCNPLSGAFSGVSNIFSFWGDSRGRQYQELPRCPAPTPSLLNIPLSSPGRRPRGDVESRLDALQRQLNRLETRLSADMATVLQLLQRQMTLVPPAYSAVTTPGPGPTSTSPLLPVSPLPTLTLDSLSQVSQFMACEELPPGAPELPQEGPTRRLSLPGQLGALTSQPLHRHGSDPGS
KCNK3 block: human KCNK3 channel inhibition, primary screen; B-score at 10 µM; AID 602410; CHO-KCNK3 thallium flux, FluxOR fluorescence; hits give low values; 340,000 tested, 0.84% active; O14649;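 active means B-score under library mean minus 4 SD, starting fluorescence ratio at most library mean plus 5 SD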;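 further: more negative B-score means stronger inhibition of thallium flux through KCNK3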
KCNQ1 pot: potentiators or activators of human KCNQ1 potassium channel; P51787; CHO-K1 KCNQ1, thallium flux FluxOR fluorescence; hits give high values; B-score at 10 µM; 310,000 tested, 0.35% active;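 active means fluorescence ratio B-score, a plate-corrected score, at least three library SD, with initial intensity B-score within 5 SD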
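Doses: Single concentration per compound, DMSO matched to controls | Test system: KCNQ1-transfected CHO-K1 cells | Timing: 90 min dye loading and 20 min compound exposure, both at room temperature | Measured by: Kinetic FluxOR thallium fluorescence, 10-s 1-Hz baseline, 110-s post-stimulus read | Medium: Assay buffer with matched DMSO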
KCNK9 block: human KCNK9 channel inhibition; B-score at 10 µM; HEK293 KCNK9, FluxOR thallium flux fluorescence; hits give low values; Q9NPC2; AID 488922; 310,000 tested, 1.2% active;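 active means ratio B-score over 3 SD below the library mean, with starting fluorescence within 5 SD of its mean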;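 further: negative B-score means less thallium flux so channel inhibition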
KCC2 secondary: KCC2 (human) modulation, secondary assay; shares compounds with Cl transport mod; HEK293-KCC2, thallium flux, FluoZin2 fluorescence; hits give high values; normalised thallium flux (F/F0 slope) at 10 µM; 3,700 tested, 15% active; AID 1713;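 active means thallium flux slope above the same plate's solvent-only control mean plus 3 SD; inconclusive means the two replicate wells disagree; inactive means no significant difference from solvent-only control wells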
KCC2 bumet counter: thallium flux despite bumetanide block in KCC2 cells, secondary assay 3; 3,700 tested, 49% active; HEK293-KCC2 + bumetanide/ouabain, thallium flux FluoZin2; hits give high values; shares compounds with Cl transport mod; normalized thallium flux at 10 µM;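 active means thallium entry rate above the same plate's blocked-transporter control wells by more than 3 SD; inconclusive means the two repeat wells disagree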;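 further: raw slope of fluorescence over initial fluorescence between 10 and 20 s after thallium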
KCC2 secondary2: KCC2 (human) modulation, second secondary assay; shares compounds with Cl transport mod; HEK293-KCC2, thallium flux FluoZin2 fluorescence; actives lie on both sides; F/F0 rise rate, 10–20 s post-thallium; normalized thallium flux at 10 µM; 3,700 tested, 23% active; AID 1715;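 active means thallium flux slope more than 3 SD above or below the plate's solvent-only control mean, mostly below; inconclusive means the two repeat wells disagreed; inactive means no significant shift from solvent-only controls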
HEK293 Tl flux: acts in parental HEK cells, KCC2 counter-screen | shares compounds with Cl transport mod | HEK293 parental cells, thallium flux FluoZin2, ouabain; baseline-ratio fluorescence slope, 10–20 s after thallium | thallium flux rate (normalised fluorescence) at 10 µM | 3,700 tested, 46% active | AID 1716;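 active means thallium flux rate significantly above the same plate's solvent-only control wells, beyond their mean plus 3 SD; inconclusive means the two replicate wells gave conflicting results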
KCC2 retest ouab: confirmation of human KCC2 modulators with ouabain. HEK293-KCC2, thallium flux FluoZin2 fluorescence; bidirectional: low = inhibitor, high = activator. shares compounds with Cl transport mod. AID 1717. 3,700 tested, 48% active. raw Tl+ flux slope (below DMSO = inhibition, above = activation) at 10 µM;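 active means thallium flux slope beyond 3 SD from same-plate DMSO control mean in most replicates, usually higher, sometimes lower; inconclusive means repeat tests gave conflicting results; inactive means no significant difference from controls in most replicates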;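 further: slope of initial-normalized fluorescence between seconds 10 and 20 after thallium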
HEK counter2: parental HEK flux effect, counter-screen 2; shares compounds with Cl transport mod; HEK293 parental, thallium flux FluoZin-2 fluorescence slope; thallium flux slope at 10 µM; 3,700 tested, 33% active;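 active means thallium flux slope above the same plate's solvent-control mean plus 3 SD in both duplicate wells; inconclusive means duplicate wells that disagreed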;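 further: run without ouabain in cells lacking the KCC2 cotransporter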
Each line names hits and unclear results; the compound was inactive in the other large screens (follow-up assays come after a bar, where shown).

Cc1ccc(C)c(OCC(=O)Nc2ccccc2C(=O)N2CCN(C)CC2)c1	none (no result: Cl transport mod)
O=C(O)c1cccc(COc2cccc3ccccc23)c1	none (no result: Cl transport mod)
COc1cc(NC(=O)Cn2cnc(S(=O)(=O)N3CCCC3)c2)cc(OC)c1OC	none (no result: Cl transport mod)
O=C(c1coc2ccccc2c1=O)N1CCN(c2cccc(C(F)(F)F)c2)CC1	Cl transport mod -4 | KCC2 secondary inactive | KCC2 bumet counter inactive | KCC2 secondary2 inactive | HEK293 Tl flux inactive | KCC2 retest ouab inactive | HEK counter2 inactive
COc1ccccc1CNC(=O)c1nccnc1CO	none (no result: Cl transport mod)
COc1ccc(CCC(=O)Nc2ccc(N3CCOCC3)c(S(=O)(=O)Nc3ccc(OC)cc3)c2)cc1	none (no result: KCNQ1 inh, Cl transport mod, hERG protect, KCNQ1 pot, KCNK9 block)
Cc1ccc(Nc2nnc(SCC(=O)Nc3cccc(S(=O)(=O)NC4=NCCCCC4)c3)s2)c(C)c1	none | KCC2 secondary inactive | KCC2 bumet counter inactive | KCC2 secondary2 inactive | HEK293 Tl flux 0.0052 | KCC2 retest ouab 0.0168 | HEK counter2 inactive
Cc1cccc(Nc2n[nH]c(=S)s2)c1C	Cl transport mod -5.3 | KCC2 secondary inactive | KCC2 bumet counter inactive | KCC2 secondary2 0.017 | HEK293 Tl flux inactive | KCC2 retest ouab 0.0074 | HEK counter2 inconclusive
CCOC(=O)N1CCN(c2c(N3CCN(c4ccccc4OC)CC3)c(=O)c2=O)CC1	none
Cc1ccsc1/C=N/NC(=O)c1ccc([N+](=O)[O-])cc1	Cl transport mod 3.6 | KCC2 secondary inactive | KCC2 bumet counter 0.016 | KCC2 secondary2 inactive | HEK293 Tl flux 0.011 | KCC2 retest ouab inactive | HEK counter2 0.013
CCOC(=O)C1CCCN(Cc2cc(Br)ccc2OC)C1 (stereo not given)	none (no result: KCNQ1 inh, hERG protect, KCNQ1 pot, KCNK9 block)
COc1ccc2nc(NC(=S)NC(=O)c3ccco3)sc2c1	Cl transport mod 80, hERG protect 31, KCNQ1 pot 25 | KCC2 secondary 0.03 | KCC2 bumet counter 0.14 | KCC2 secondary2 0.03 | HEK293 Tl flux 0.075 | KCC2 retest ouab 0.097 | HEK counter2 0.039
Brc1ccc(NCc2cccc3ccccc23)nc1	none (no result: Cl transport mod)
COC(=O)c1cc(OC)c(OC)cc1NC(=S)NC(=O)c1ccco1	none (no result: Cl transport mod)
COc1ccc(N(C(=O)c2ccc(Cl)cc2)C2=CC3CCC(C2)N3C)cc1 (stereo not given)	none
COc1cc2c(cc1NC(=O)CSc1ccccn1)oc1ccccc12	Cl transport mod -4.8, KCNK9 block -7.3 | KCC2 secondary inactive | KCC2 bumet counter inactive | KCC2 secondary2 inactive | HEK293 Tl flux inactive | KCC2 retest ouab inactive | HEK counter2 inactive
COc1ccc(-n2nnc3c(SC(C(C)=O)C(=O)N(C)C)ncnc32)cc1 (stereo not given)	none (no result: Cl transport mod)
O=C(Nc1cccnc1)c1ccc(N2CCOCC2)c([N+](=O)[O-])c1	none (no result: Cl transport mod)
COc1ccc(C(=O)Nc2cccc3cccnc23)cc1OC	Cl transport mod -6.3 | KCC2 secondary inactive | KCC2 bumet counter inactive | KCC2 secondary2 inactive | HEK293 Tl flux inactive | KCC2 retest ouab inactive | HEK counter2 inactive
Oc1ccc(-c2csc(-c3ccccc3)n2)cc1O	Cl transport mod -4.4 | KCC2 secondary inactive | KCC2 bumet counter inconclusive | KCC2 secondary2 inactive | HEK293 Tl flux inactive | KCC2 retest ouab 0.0211 | HEK counter2 inactive
O=C(CCCc1c[nH]c2ccccc12)NCc1ccc2c(c1)OCO2	Cl transport mod -4.47 | KCC2 secondary inactive | KCC2 bumet counter inactive | KCC2 secondary2 inactive | HEK293 Tl flux inactive | KCC2 retest ouab inconclusive | HEK counter2 inactive
Cc1cc(Cl)ccc1N(CC(=O)N=Nc1c(O)[nH]c2ccccc12)S(C)(=O)=O	none (no result: Cl transport mod)
COC(=O)c1ccc(CSc2ncnc3sc(C)c(C)c23)o1	Cl transport mod 50.7, hERG protect 8.8, KCNQ1 pot 8 | KCC2 secondary 0.0113 | KCC2 bumet counter 0.1 | KCC2 secondary2 0.0698 | HEK293 Tl flux 0.0645 | KCC2 retest ouab 0.0843 | HEK counter2 0.0498
CCNc1ncnc2c1cnn2C1CCCCO1 (stereo not given)	none (no result: KCNQ1 inh, Cl transport mod, hERG protect, KCNQ1 pot, KCNK9 block)
CCCCCCCCNS(=O)(=O)CCNCc1ccccc1OC	none (no result: KCNQ1 inh, Cl transport mod, hERG protect, KCNQ1 pot, KCNK9 block)
Cc1cc(=O)n2nc(N3CCCC(C(=O)NC4CCCCC4C)C3)sc2n1 (stereo not given)	none (no result: Cl transport mod)
O=C(Nc1cccc(/C=C/c2ccccn2)c1)c1ccc(-n2cncn2)c([N+](=O)[O-])c1	none (no result: Cl transport mod)
Cc1c(O)ccc(/C(Cc2ccc3ccccc3n2)=N\O)c1O	Cl transport mod -4.9 | KCC2 secondary inactive | KCC2 bumet counter inactive | KCC2 secondary2 inactive | HEK293 Tl flux inactive | KCC2 retest ouab 0.015 | HEK counter2 inactive
CC1CC1c1ccc(/C=C(\C#N)C(=O)Nc2ccccc2Cl)o1 (stereo not given)	none
CCn1cnc2c1c(=O)n(Cc1cccc(Br)c1)c(=O)n2Cc1ccccc1	none (no result: Cl transport mod)
O=C(COc1cccc2cccnc12)Nc1ccccc1N1CCOCC1	Cl transport mod -5.56 | KCC2 secondary inconclusive | KCC2 bumet counter inactive | KCC2 secondary2 inactive | HEK293 Tl flux 0.00503 | KCC2 retest ouab inactive | HEK counter2 inconclusive
O=C1c2oc3ccccc3c(=O)c2C(c2cccc(F)c2)N1CCCO (stereo not given)	Cl transport mod 6.7 | KCC2 secondary inactive | KCC2 bumet counter inconclusive | KCC2 secondary2 inactive | HEK293 Tl flux inconclusive | KCC2 retest ouab inactive | HEK counter2 inactive
CCOC(=O)C1CCCN(C(=O)c2ccc3nc(-c4cccc(OC)c4)oc3c2)C1 (stereo not given)	none (no result: Cl transport mod)
CCC(C(=O)Nc1ccsc1C(=O)OC)c1ccccc1 (stereo not given)	Cl transport mod -3.2 | KCC2 secondary inactive | KCC2 bumet counter inactive | KCC2 secondary2 inactive | HEK293 Tl flux inconclusive | KCC2 retest ouab inconclusive | HEK counter2 inactive
